Experiments:
Histamine H3 receptor [1] = target: T1, Histamine H3 receptor (Homo sapiens, UniProt Q9Y5N1); assay: Displacement of [3H]Nalpha-methylhistamine from recombinant human histamine H3 receptor after 60 mins by scintillation counting method
Histamine H3 receptor [2] = target: T1, Histamine H3 receptor; assay: Antagonist activity at human H3 receptor expressed in CHOK1 cells incubated for 10 mins by HTRF assay; assay type: cell-based
[3] = Permeability of compound in 5% DMSO after 7 hrs by PAMPA; assay type: ADME; details: read-out: permeability
Histamine H3 receptor [4] = target: T1, Histamine H3 receptor; assay: Agonist activity at human H3 receptor expressed in CHOK1 cells incubated for 10 mins by HTRF assay; assay type: cell-based
[5] = target: T2, Bromodomain-containing protein 4 (Homo sapiens, UniProt O60885); assay: Inhibition of BRD4 in human MX1 cells assessed as decrease in cell proliferation after 3 days by Celltiter-Glo assay relative to parent compound; assay type: cell-based
Outline: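 MX-1 breast cancer cells were treated for a 3-day proliferation assay and read out by CellTiter-Glo. Each EC50 is the geometric mean of at least two duplicate runs. The fold change is the ratio of the result to that of (+)-JQ1.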

[6] = target: Bromodomain-containing protein 2 (Homo sapiens, UniProt P25440); assay: Inhibition of BRD2 (unknown origin) by TR-FRET assay
[7] = target: Bromodomain-containing protein 3 (Homo sapiens, UniProt Q15059); assay: Inhibition of BRD3 (unknown origin) by TR-FRET assay
[8] = target: T2, Bromodomain-containing protein 4; assay: Inhibition of BRD4 (unknown origin) by TR-FRET assay
[9] = target: T2, Bromodomain-containing protein 4; assay: Inhibition of BRD4 in luciferase expressing human […] cells transfected with HPV-E2 assessed as transrepression of HPV-long control region by luciferase reporter assay relative to parent compound
Outline: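 In-cell target engagement was read in an engineered H1299-derived luciferase reporter system. Each EC50 is the geometric mean of at least two duplicate runs. The fold change is the ratio to (+)-JQ1.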

[10] = Ratio of drug concentration in unbound HEK293 cell to media; assay type: ADME; details: human
Outline: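 In HEK293 cells, Kpuu combines compound binding (fu,HEK) with intracellular accumulation (Kp, cell-to-media concentration ratio). Values are the geometric mean of at least two duplicate runs.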

[11] = target: T2, Bromodomain-containing protein 4; assay: Inhibition of BRD4 in human […] cells transfected with HPV-E2 assessed as transrepression of HPV-long control region by luciferase reporter assay; assay type: cell-based

Sequence of Bromodomain-containing protein 2 (P25440 whole entry): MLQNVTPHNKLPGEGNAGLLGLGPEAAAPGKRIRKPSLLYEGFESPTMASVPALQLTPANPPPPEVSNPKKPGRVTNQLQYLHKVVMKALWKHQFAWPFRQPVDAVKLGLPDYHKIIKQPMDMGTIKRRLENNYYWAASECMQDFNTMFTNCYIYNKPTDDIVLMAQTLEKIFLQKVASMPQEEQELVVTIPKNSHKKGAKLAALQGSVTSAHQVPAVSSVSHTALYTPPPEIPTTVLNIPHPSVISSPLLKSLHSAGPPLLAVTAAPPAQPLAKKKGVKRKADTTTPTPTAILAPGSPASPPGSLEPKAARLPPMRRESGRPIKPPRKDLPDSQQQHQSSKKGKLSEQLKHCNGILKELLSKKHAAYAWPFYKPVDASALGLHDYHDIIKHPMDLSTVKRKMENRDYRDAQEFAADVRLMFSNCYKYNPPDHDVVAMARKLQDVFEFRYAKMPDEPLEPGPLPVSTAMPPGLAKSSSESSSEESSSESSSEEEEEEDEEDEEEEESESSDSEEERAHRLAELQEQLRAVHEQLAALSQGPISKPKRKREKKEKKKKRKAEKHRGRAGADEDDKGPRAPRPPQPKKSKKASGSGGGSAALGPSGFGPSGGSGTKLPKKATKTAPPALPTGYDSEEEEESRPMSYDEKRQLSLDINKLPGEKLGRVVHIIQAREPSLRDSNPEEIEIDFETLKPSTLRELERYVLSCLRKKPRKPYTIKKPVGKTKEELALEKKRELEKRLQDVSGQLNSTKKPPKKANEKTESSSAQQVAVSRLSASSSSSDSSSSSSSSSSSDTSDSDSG
Sequence of Bromodomain-containing protein 3 (Q15059 whole entry): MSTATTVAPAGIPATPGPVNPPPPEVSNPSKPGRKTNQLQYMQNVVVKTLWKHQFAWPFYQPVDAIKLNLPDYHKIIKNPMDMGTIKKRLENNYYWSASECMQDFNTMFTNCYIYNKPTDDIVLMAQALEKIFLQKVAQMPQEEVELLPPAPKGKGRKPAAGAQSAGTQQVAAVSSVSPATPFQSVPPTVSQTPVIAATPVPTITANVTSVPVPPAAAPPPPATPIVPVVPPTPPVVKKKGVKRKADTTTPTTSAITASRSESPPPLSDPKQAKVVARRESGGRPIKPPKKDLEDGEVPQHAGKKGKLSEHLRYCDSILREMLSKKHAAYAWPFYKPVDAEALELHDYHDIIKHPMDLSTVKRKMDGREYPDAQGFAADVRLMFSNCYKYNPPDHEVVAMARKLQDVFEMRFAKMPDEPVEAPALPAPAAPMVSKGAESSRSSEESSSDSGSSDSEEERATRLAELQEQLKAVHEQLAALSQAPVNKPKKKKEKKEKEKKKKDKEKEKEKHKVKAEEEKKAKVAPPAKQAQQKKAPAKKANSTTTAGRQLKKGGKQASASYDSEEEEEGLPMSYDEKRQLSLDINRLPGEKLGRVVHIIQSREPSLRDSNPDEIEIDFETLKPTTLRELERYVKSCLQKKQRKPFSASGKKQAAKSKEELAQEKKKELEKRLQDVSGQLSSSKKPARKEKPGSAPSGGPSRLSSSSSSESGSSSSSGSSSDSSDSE
T1 sequence (Q9Y5N1 whole entry): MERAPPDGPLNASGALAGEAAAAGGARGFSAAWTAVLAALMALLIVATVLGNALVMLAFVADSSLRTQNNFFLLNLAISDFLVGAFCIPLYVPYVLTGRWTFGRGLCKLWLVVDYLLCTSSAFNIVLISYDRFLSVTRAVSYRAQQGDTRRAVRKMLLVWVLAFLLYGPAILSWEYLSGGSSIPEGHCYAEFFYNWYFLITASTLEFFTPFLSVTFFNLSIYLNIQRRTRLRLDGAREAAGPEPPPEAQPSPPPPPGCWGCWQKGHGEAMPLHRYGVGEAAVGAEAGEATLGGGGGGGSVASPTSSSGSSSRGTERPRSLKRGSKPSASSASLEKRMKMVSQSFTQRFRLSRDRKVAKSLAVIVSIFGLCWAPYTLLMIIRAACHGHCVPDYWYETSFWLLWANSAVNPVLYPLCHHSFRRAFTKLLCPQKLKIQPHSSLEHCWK

| Ki (Histamine H3 receptor [1]) [nM] | IC50 (Histamine H3 receptor [2]) [nM] | Papp at 7 h [3] [×10⁻⁶ cm/s] | EC50 (Histamine H3 receptor [4]) [nM] | SMILES | fold change (FC) [5] | IC50 [6] [nM] | IC50 [7] [nM] | IC50 [8] [nM] | fold change (FC) [9] | Ratio [10] | EC50 [11] [nM] |
| --- | --- | --- | --- | --- | --- | --- | --- | --- | --- | --- | --- |
| 0.7 | 1 | 0.0246 | > 3000 | Cc1nn(CCOCCOCCN)cc1-c1ccc2cc(CCN3CCC[C@H]3C)ccc2n1 | – | – | – | – | – | – | – |
| 1.9 | 13 | 0.284 | 88 | Cc1nn(CCOCCOCCNC(=O)CCCCCC2(C)C(/C=C/C=C/C=C3/N(CCCS(=O)(=O)O)c4ccc(S(=O)(=O)O)cc4C3(C)C)=[N+](CCCS(=O)(=O)[O-])c3ccc(S(=O)(=O)O)cc32)cc1-c1ccc2cc(CCN3CCC[C@H]3C)ccc2n1 (stereo partly specified) | – | – | – | – | – | – | – |
| 1.5 | 41 | 0.873 | > 3000 | Cc1nn(CCOCCOCCNC(=O)OC(C)(C)C)cc1-c1ccc2cc(CCN3CCC[C@H]3C)ccc2n1 | – | – | – | – | – | – | – |
| – | – | – | – | Cc1sc2c(c1C)C(c1ccc(Cl)cc1)=N[C@@H](CC(=O)NCCOCCOCCNC(=O)CS(=O)(=O)O)c1nnc(C)n1-2 | > 50 | 78 | 78 | > 10000 | > 50 | 0.0219 | > 10000 |
| – | – | – | – | Cc1sc2c(c1C)C(c1ccc(Cl)cc1)=N[C@@H](CC(=O)NCCOCCOCCNC(=O)C1C(C(=O)O)C(C(=O)O)C1C(=O)O)c1nnc(C)n1-2 (stereo partly specified) | > 50 | 997 | 456 | > 10000 | > 50 | 0.0359 | > 10000 |
| 25.4 | 150 | 0.0131 | > 3000 | Cc1nn(CCOCCOCCNC(=O)C2C(C(=O)O)C(C(=O)O)C2C(=O)O)cc1-c1ccc2cc(CCN3CCC[C@H]3C)ccc2n1 (stereo partly specified) | – | – | – | – | – | – | – |
| – | – | – | – | Cc1sc2c(c1C)C(c1ccc(Cl)cc1)=N[C@@H](CC(=O)NCCOCCOCCNC(=O)CCCCCC1(C)C(/C=C/C=C/C=C3/N(CCCS(=O)(=O)O)c4ccc(S(=O)(=O)O)cc4C3(C)C)=[N+](CCCS(=O)(=O)[O-])c3ccc(S(=O)(=O)O)cc31)c1nnc(C)n1-2 (stereo partly specified) | > 50 | > 45000 | > 20500 | 9110 | > 50 | 0.0064 | > 10000 |
| 5.6 | 45 | – | > 3000 | Cc1nn(CCOCCOCCNC(=O)CS(=O)(=O)O)cc1-c1ccc2cc(CCN3CCC[C@H]3C)ccc2n1 | – | – | – | – | – | – | – |

| SMILES | Ki (Histamine H3 receptor [1]) [nM] | IC50 (Histamine H3 receptor [2]) [nM] | Papp at 7 h [3] [×10⁻⁶ cm/s] | EC50 (Histamine H3 receptor [4]) [nM] | fold change (FC) [5] | IC50 [6] [nM] | IC50 [7] [nM] | IC50 [8] [nM] | fold change (FC) [9] | Ratio [10] | EC50 [11] [nM] |
| --- | --- | --- | --- | --- | --- | --- | --- | --- | --- | --- | --- |
| Cc1sc2c(c1C)C(c1ccc(Cl)cc1)=N[C@@H](CC(=O)NCCOCCOCCNC(=O)OC(C)(C)C)c1nnc(C)n1-2 | – | – | 6.22 | – | 3.65 | 35 | 42 | 526 | 11.2 | 0.168 | 718 |
| Cc1sc2c(c1C)C(c1ccc(Cl)cc1)=N[C@@H](CC(=O)NCCOCCOCCN)c1nnc(C)n1-2 | – | – | 0.0146 | – | 17.2 | 16 | 7 | 2480 | > 50 | 0.0695 | 8490 |

Reference: ChEMBL document CHEMBL4311931, “Controlling cellular distribution of drugs with permeability modifying moieties” (Medchemcomm, 2019)
